Assay results taken from ChEMBL document CHEMBL1125823, “2-Phenylindole-linked [2-(aminoalkyl)pyridine]dichloroplatinum(II): complexes with a selective action on estrogen receptor positive mammary tumors” (1991).
Blank lines part the entries; values can stand above or below the compound they belong to.

Key:
[1] = target: T1, Estrogen receptor (Mus musculus) (UniProt O08537+P19785); experiment: Anti-uterotrophic effect in mice as relative uterine weight(mg) at 15 ug; format: functional
Summary of the method: (§1)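 Immature mice received the compound sc per animal on three consecutive days, alone or with 0.4 µg estrone per animal per day. Uteri were taken 24 h after the last injection, Bouin-fixed, dried at 100 °C for 24 h and weighed. Relative uterus weight = dry weight (mg)/body weight (g) × 100; mean of 6-10 animals ± SD; Mann-Whitney U test.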

[2] = species on record: Mus musculus; experiment: Relative tumor weight in treated compared to control mice bearing hormone-dependent transplanted MXT mammary tumors at 12.4 mg; format: functional
[3] = test system: MCF7; experiment: Effect on [3H]thymidine incorporation into estrogen receptor positive MCF-7 human breast cancer cells at 5x10E-6M; format: functional
Summary of the method: (§2)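 MCF-7 cells in improved MEM with glutamine, gentamycin and 5% newborn calf serum, switched to charcoal-treated serum two weeks ahead; phenol red present; 37 °C, 5% CO2. About 2×10^4 cells plated per well; compound in 0.1% DMF added 2 days later, renewed on day 4; labelled 3 days later with 1 μCi [3H]thymidine per well for 2 h; cpm/dish, mean of six dishes ± SD.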

[4] = target: T1, Estrogen receptor (Mus musculus); experiment: Anti-uterotrophic effect in hormone-dependent transplant MXT bearing mice as relative uterine weight in treated and control mice at 12.4 mg (control=100+/-30); format: functional
[5] = target: T1, Estrogen receptor (Mus musculus); experiment: Anti-uterotrophic effect in mice as relative uterine weight(mg) at 150 ug; format: functional; summary of the method: as §1
[6] = target: T1, Estrogen receptor (Mus musculus); experiment: Uterotrophic effect in mice as relative uterine weight(mg) at 15 ug (control = 12.4+/-3.7); format: functional, tissue-based
Summary of the method: (§3)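 Immature mice dosed sc per animal on three consecutive days; vehicle controls. Killed and weighed 24 h after last injection; uteri fixed in Bouin solution 2 h, washed with alcoholic LiCl, dried at 100 °C for 24 h. Relative uterus weight = uterine dry weight (mg)/body weight (g) × 100; mean of 6-10 animals ± SD.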

[7] = target: T1, Estrogen receptor (Mus musculus); experiment: Uterotrophic effect in mice as relative uterine weight(mg) at 150 ug (control = 12.4+/-3.7); format: functional, tissue-based; summary of the method: as §3
[8] = target: T1, Estrogen receptor (Mus musculus); experiment: Percent inhibition of estrone stimulated uterotrophic effect in mice at 150 ug; format: functional
Summary of the method: (§4)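 Immature mice given test compound per animal sc on three consecutive days together with 0.4 μg estrone/animal/day. Killed 24 h after last injection; uteri fixed in Bouin, dried 100 °C 24 h and weighed. Inhibition = 100 − [(W_S,T − W_V)/(W_S − W_V) × 100] using relative uterus weights; 6-10 animals; Wilcoxon-Mann-Whitney U test.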

[9] = test system: MCF7; experiment: Effect on Estrogen receptor positive MCF-7 human breast cancer cell proliferation at 5x10E-6M (control = 22.3+/-3.3); format: functional
Summary of the method: (§5)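 MCF-7 cells were kept in MEM with 5% charcoal-treated newborn calf serum and phenol red for 2 weeks, then about 2×10^4 cells were plated per well. Compounds in 0.1% DMF were added 2 days later and renewed on day 4; DMF alone served as control. Coulter cell counts were taken on day 5; mean of six dishes ± SD; % T/C.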

[10] = test system: MCF7; experiment: Effect on [3H]thymidine incorporation into estrogen receptor positive MCF-7 human breast cancer cells at 5x10E-6M (control = 7.7+/-0.8); format: functional; summary of the method: as §2
[11] = test system: MCF7; experiment: Effect on Estrogen receptor positive MCF-7 human breast cancer cell proliferation at 5x10E-6M; format: functional; summary of the method: as §5
[12] = test system: MCF7; experiment: Effect on Estrogen receptor positive MCF-7 human breast cancer cell proliferation at 1x10E-6M (control = 22.3+/-3.3); format: functional; summary of the method: as §5
[13] = test system: MCF7; experiment: Effect on [3H]thymidine incorporation into estrogen receptor positive MCF-7 human breast cancer cells at 1x10E-6M (control = 7.7+/-0.8); format: functional
Summary of the method: (§6)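 MCF-7 cells were grown in MEM with charcoal-treated 5% newborn calf serum and phenol red, then treated with compounds in 0.1% DMF (renewed on day 4) alongside DMF controls. They were labeled 3 days later with 1 µCi [³H]thymidine per well for 2 h, and incorporated radioactivity per dish was measured; mean of six dishes ± SD; % T/C.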

[14] = test system: MCF7; experiment: Effect on [3H]thymidine incorporation into estrogen receptor positive MCF-7 human breast cancer cells at 1x10E-6M; format: functional; summary of the method: as §6
[15] = test system: MCF7; experiment: Effect on Estrogen receptor positive MCF-7 human breast cancer cell proliferation at 1x10E-6M; format: functional; summary of the method: as §5
[16] = species on record: Mus musculus; experiment: Anti-tumor activity in hormone-dependent transplant MXT mammary tumor bearing mice at 12.4 mg (control=534+/-652); format: functional
[17] = species on record: Mus musculus; experiment: Relative tumor weight in treated compared to control mice bearing hormone-dependent transplanted MXT mammary tumors at 6.2 mg; format: functional
[18] = target: T1, Estrogen receptor (Mus musculus); experiment: Anti-uterotrophic effect in hormone-dependent transplant MXT bearing mice as relative uterine weight in treated and control mice at 6.2 mg (control=100+/-30); format: functional
[19] = species on record: Mus musculus; experiment: Anti-tumor activity in hormone-dependent transplant MXT mammary tumor bearing mice at 6.2 mg (control=534+/-652); format: functional
[20] = target: T1, Estrogen receptor (Mus musculus); experiment: Percent inhibition of estrone stimulated uterotrophic effect in mice at 15 ug; format: functional; summary of the method: as §4
[21] = species on record: Mus musculus; experiment: Anti-tumor activity in hormone-dependent transplant MXT mammary tumor bearing mice at 12.2 mg (control=197+/-130); format: functional
[22] = test system: MCF7; experiment: Effect on Estrogen receptor positive MCF-7 human breast cancer cell proliferation at 5x10E-7M; format: functional; summary of the method: as §5
[23] = test system: MCF7; experiment: Effect on Estrogen receptor positive MCF-7 human breast cancer cell proliferation at 1x10E-6M (control = 62.7+/-8.8); format: functional; summary of the method: as §5
[24] = target: T1, Estrogen receptor (Mus musculus); experiment: Uterotrophic effect in mice as relative uterine weight(mg) at 15 ug (control = 14.5+/-2.1); format: functional, tissue-based; summary of the method: as §3
[25] = test system: MCF7; experiment: Effect on [3H]thymidine incorporation into estrogen receptor positive MCF-7 human breast cancer cells at 5x10E-7M (control=48.6+/-3.6); format: functional; summary of the method: as §2
[26] = test system: MCF7; experiment: Effect on Estrogen receptor positive MCF-7 human breast cancer cell proliferation at 5x10E-7M (control = 62.7+/-8.8); format: functional; summary of the method: as §5
[27] = test system: MCF7; experiment: Effect on [3H]thymidine incorporation into estrogen receptor positive MCF-7 human breast cancer cells at 1x10E-6M (control = 48.6+/-3.6); format: functional; summary of the method: as §6
[28] = test system: MCF7; experiment: Effect on [3H]thymidine incorporation into estrogen receptor positive MCF-7 human breast cancer cells at 5x10E-7M
[29] = species on record: Mus musculus; experiment: Relative tumor weight in treated compared to control mice bearing hormone-dependent transplanted MXT mammary tumors at 12.2 mg
[30] = target: T1, Estrogen receptor (Mus musculus); experiment: Anti-uterotrophic effect in hormone-dependent transplant MXT bearing mice as relative uterine weight in treated and control mice at 12.2 mg (control=100+/-24); format: functional
[31] = test system: MCF7; experiment: Effect on Estrogen receptor positive MCF-7 human breast cancer cell proliferation at 5x10E-6M (control = 62.7+/-8.8); format: functional; summary of the method: as §5
[32] = test system: MCF7; experiment: Effect on [3H]thymidine incorporation into estrogen receptor positive MCF-7 human breast cancer cells at 5x10E-6M (control = 48.6+/-3.6); format: functional; summary of the method: as §2
[33] = target: T1, Estrogen receptor (Mus musculus); experiment: Uterotrophic effect in mice as relative uterine weight(mg) at 150 ug (control = 14.5+/-2.1); format: functional, tissue-based; summary of the method: as §3
[34] = test system: MCF7; experiment: Effect on Estrogen receptor positive MCF-7 human breast cancer cell proliferation at 5x10E-6M (control = 25.4+/-3.1); format: functional; summary of the method: as §5
[35] = target: T1, Estrogen receptor (Mus musculus); experiment: Uterotrophic effect in mice as relative uterine weight(mg) at 150 ug (control = […]+/-1.7); format: functional, tissue-based
[36] = target: T1, Estrogen receptor (Mus musculus); experiment: Uterotrophic effect in mice as relative uterine weight(mg) at 15 ug (control = […]+/-1.7); format: functional, tissue-based
[37] = test system: MCF7; experiment: Effect on Estrogen receptor positive MCF-7 human breast cancer cell proliferation at 1x10E-6M (control = 25.4+/-3.1); format: functional; summary of the method: as §5
[38] = test system: MCF7; experiment: Effect on [3H]thymidine incorporation into estrogen receptor positive MCF-7 human breast cancer cells at 1*10^-6 M (control = 10.6+/-1.9); format: functional; summary of the method: as §6
[39] = test system: MCF7; experiment: Effect on [3H]thymidine incorporation into estrogen receptor positive MCF-7 human breast cancer cells at 5*10e-6 M (control = 10.6+/-1.9); format: functional; summary of the method: as §2

T1 sequence (O08537 whole entry, looked up): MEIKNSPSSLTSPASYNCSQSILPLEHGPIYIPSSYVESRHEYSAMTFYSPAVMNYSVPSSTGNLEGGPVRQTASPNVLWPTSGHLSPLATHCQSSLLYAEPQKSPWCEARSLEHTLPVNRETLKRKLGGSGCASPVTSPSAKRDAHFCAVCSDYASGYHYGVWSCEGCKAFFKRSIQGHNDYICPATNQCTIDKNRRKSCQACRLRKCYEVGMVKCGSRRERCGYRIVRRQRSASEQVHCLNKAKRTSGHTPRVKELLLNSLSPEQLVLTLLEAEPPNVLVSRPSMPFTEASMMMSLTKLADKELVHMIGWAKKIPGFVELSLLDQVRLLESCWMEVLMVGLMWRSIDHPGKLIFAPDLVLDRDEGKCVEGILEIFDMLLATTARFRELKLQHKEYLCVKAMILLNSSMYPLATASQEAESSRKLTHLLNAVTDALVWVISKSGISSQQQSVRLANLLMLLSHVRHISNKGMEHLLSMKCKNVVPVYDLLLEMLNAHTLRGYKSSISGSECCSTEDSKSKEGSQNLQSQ
T1 sequence (P19785 whole entry, looked up): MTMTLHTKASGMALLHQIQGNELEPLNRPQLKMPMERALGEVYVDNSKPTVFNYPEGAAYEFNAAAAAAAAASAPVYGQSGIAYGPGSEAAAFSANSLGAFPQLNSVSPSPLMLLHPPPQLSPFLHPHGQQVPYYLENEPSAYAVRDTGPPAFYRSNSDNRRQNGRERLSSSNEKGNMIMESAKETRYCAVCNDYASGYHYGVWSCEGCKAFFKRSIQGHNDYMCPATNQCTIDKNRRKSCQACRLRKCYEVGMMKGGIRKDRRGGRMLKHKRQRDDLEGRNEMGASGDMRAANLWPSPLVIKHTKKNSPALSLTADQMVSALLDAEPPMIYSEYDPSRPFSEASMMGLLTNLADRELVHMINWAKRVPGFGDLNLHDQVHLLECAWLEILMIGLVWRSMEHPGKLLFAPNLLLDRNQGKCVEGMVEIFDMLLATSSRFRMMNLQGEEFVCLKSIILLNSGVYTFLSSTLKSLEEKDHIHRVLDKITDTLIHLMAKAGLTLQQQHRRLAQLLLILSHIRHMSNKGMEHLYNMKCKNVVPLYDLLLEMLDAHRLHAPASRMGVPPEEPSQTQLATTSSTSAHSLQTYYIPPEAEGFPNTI

Relative uterus weight [1]: 46.6 mg
T/C [4]: 137%
Relative uterus weight [5]: 36.9 mg
Relative uterus weight [6]: 27.9 mg
Relative uterus weight [7]: 24.9 mg
inhibition [8]: 31%
T/C [18]: 119%
Structure (SMILES): Cc1c(-c2ccc(O)cc2)n(CCCCCCNCc2ccccn2)c2ccc(O)cc12
T/C [2]: 31%
T/C [3]: 5%
Cell no/dish [9]: 52000
Activity [10]: 400
T/C [11]: 23%
Cell no/dish [12]: 106000
Activity [13]: 1000
T/C [14]: 13%
T/C [15]: 48%
Tumor weight [16]: 169 mg
T/C [17]: 71%
Tumor weight [19]: 378 mg

Relative uterus weight [1]: 40.6 mg
inhibition [20]: 18%
Relative uterus weight [24]: 13.6 mg
Relative uterus weight [5]: 46.1 mg
inhibition [8]: 5%
T/C [30]: 78%
Relative uterus weight [33]: 22.1 mg
Structure (SMILES): Oc1ccc(-c2cc3cc(O)ccc3n2CCCCCCNCc2ccccn2)cc1
Tumor weight [21]: 158 mg
T/C [22]: 54%
Cell no/dish [23]: 334000
T/C [3]: 20%
[3H] thymidinecpm/dish [25]: 22800
Cell no/dish [26]: 335000
Activity [27]: 20000
T/C [28]: 47%
T/C [29]: 80%
T/C [11]: 31%
T/C [14]: 41%
T/C [15]: 53%
Cell no/dish [31]: 195000
Activity [32]: 9600

Relative uterus weight [1]: 32.8 mg
inhibition [20]: 42%
Relative uterus weight [5]: 30.5 mg
inhibition [8]: 51%
Relative uterus weight [35]: 26 mg
Relative uterus weight [36]: 14.7 mg
Structure (SMILES): CCC(NCCCCCCn1c(-c2ccc(O)cc2)c(C)c2cc(O)ccc21)c1ccccn1 (centres undefined)
Cell no/dish [34]: 137000
T/C [3]: 79%
T/C [11]: 54%
T/C [14]: 99%
T/C [15]: 77%
Cell no/dish [37]: 195000
Activity [38]: 10500
Activity [39]: 8400
